# Measured values of several laboratories.
# Each line is one published result; the experiments were not run side by side.
# Target: Homeodomain-interacting protein kinase 3 (HIPK3, Homo sapiens, UniProt Q9H422)
SMILES,observed,action,method,tested at,endpoint,result
O=C(O)c1ccc2c(c1)nc(Nc1ccccc1)c1ncncc12,enzyme activity,inhibitor,radiometric,1 µM,remaining activity,13%
CCc1ccccc1C(=O)Nc1n[nH]c2c(C)c(F)c(C3C(C#N)=C(C)N(C)C(C)=C3C#N)cc12,cell-free assay,,competition with immobilised ligand,1 µM,remaining binding,100%
O=C(O)c1ccc2c(c1)nc(Nc1ccccc1Cl)c1ncncc12,enzyme activity,inhibitor,radiometric,1 µM,remaining activity,17%
Cc1noc([C@H]2C[C@@H](c3ccc(C(F)(F)F)cc3)CN(C(=O)N3CCS(=O)(=O)C3)C2)n1,cell-free assay,,competition with immobilised ligand,1 µM,remaining binding,96%
C#Cc1cccc(Nc2ncnc3cc(OCCOC)c(OCCOC)cc23)c1,cell-free assay,,,0.5 µM,remaining signal,102%
CCN(CC)CCNC(=O)c1c(C)[nH]c(/C=C2\C(=O)Nc3ccc(F)cc32)c1C,enzyme activity,inhibitor,,0.3 µM,inhibition,21%
COc1cc2ncnc(Nc3ccc(Oc4ccccc4)c(C)c3C)c2cc1OC,enzyme activity,inhibitor,,1 µM,inhibition,1%
CCCOc1ccc([C@H]2[C@H](C(=O)O)[C@@H](c3ccc4c(c3)OCO4)CN2CC(=O)Nc2c(CC)cccc2CC)cc1,cell-free assay,,competition with immobilised ligand,1 µM,remaining binding,74%
N#Cc1cccc(Nc2nc3cc(C(=O)O)ccc3c3cncnc23)c1,enzyme activity,inhibitor,radiometric,1 µM,remaining activity,8%
Cc1ccc(Nc2nccc(N(C)c3ccc4c(C)n(C)nc4c3)n2)cc1S(N)(=O)=O,enzyme activity,inhibitor,,0.3 µM,inhibition,24%
CNC(=O)Nc1ccc2c(c1)[C@@]1(CC2)OC(=O)N(CC(=O)N(Cc2ccc(F)cc2)[C@@H](C)C(F)(F)F)C1=O,cell-free assay,,competition with immobilised ligand,1 µM,remaining binding,90%
O=C(Nc1cnn(-c2csc(C(=O)NC3COC3)c2)c1)Nc1c(F)cccc1Cl,enzyme activity,inhibitor,,5 µM,remaining activity,98.8%
Cc1cc(NC(=O)c2cccc3cc(-c4cccc5[nH]nc(N)c45)ccc23)ccc1F,enzyme activity,inhibitor,,0.1 µM,activity vs control,92%
COc1cccc(CCNc2nc3cc(C(=O)O)ccc3c3cncnc23)c1,enzyme activity,inhibitor,radiometric,1 µM,remaining activity,27%
N#Cc1ccc(Nc2ccc3[nH]c(=O)[nH]c3c2)c(Cl)c1,cell-free assay,,competition with immobilised ligand,1 µM,remaining binding,94%
COc1cc(-c2cc(-c3ccc(N4CCNCC4)cc3)cnc2C)cc(OC)c1OC,enzyme activity,inhibitor,,0.1 µM,inhibition,1%
CCCS(=O)(=O)Nc1ccc(F)c(C(=O)c2c[nH]c3ncc(-c4ccc(Cl)cc4)cc23)c1F,enzyme activity,inhibitor,,1 µM,inhibition,< 10%
O=C(O)c1ccc2c(c1)nc(Nc1ccc(Cl)cc1)c1ncncc12,enzyme activity,inhibitor,radiometric,1 µM,remaining activity,7%
Cc1nc(Cc2cccc(C(F)(F)F)c2)sc1-c1ccc(C(N)=O)nc1,cell-free assay,,competition with immobilised ligand,1 µM,remaining binding,100%
O=C(O)c1ccc2c(c1)nc(NCCc1cccc(F)c1)c1ncncc12,enzyme activity,inhibitor,radiometric,1 µM,remaining activity,27%
FC(F)(F)Oc1cccc(-c2cnc3ccc(-c4ccncc4)nn23)c1,enzyme activity,inhibitor,radiometric,1 µM,activity vs control,44%
CN1CC(Oc2cnc(C#N)cc2-c2ccn3nc(NC(=O)C4CC4)cc3c2)C1,enzyme activity,inhibitor,,1 µM,inhibition,-3%
CNC(=O)c1cc(Oc2ccc(NC(=O)Nc3ccc(Cl)c(C(F)(F)F)c3)cc2)ccn1,cell-free assay,,,0.5 µM,remaining signal,85.7%
O=C(O)c1ccc2c(c1)nc(NCCc1cccc(Cl)c1)c1ccncc12,enzyme activity,inhibitor,radiometric,1 µM,remaining activity,29%
COc1cc(/C=C/C(=O)CC(=O)/C=C/c2ccc(O)c(OC)c2)ccc1O,enzyme activity,inhibitor,,1 µM,activity vs control,88%
CC/C(=N\NC(=O)NCc1cccc(O)c1)c1ccc(O)c(C)c1O,enzyme activity,inhibitor,,0.1 µM,inhibition,2.5%
Cc1c(C(=O)O)cc(-c2ccc(C3CCNCC3)cc2)c2ccc(-c3ccc(C(F)(F)F)cc3)cc12,binding,,competition with immobilised ligand,1 µM,remaining binding,100%
O=C1Nc2ccc(Cl)cc2C1=Cc1cc(Cl)c(O)c(Cl)c1,cell-free assay,,,0.5 µM,remaining signal,91.5%
O=C(NC[C@@H]1[C@H]2CN(C(=O)OCc3cc(C(F)(F)F)cc(C(F)(F)F)c3)C[C@@H]12)c1ccc2[nH]nnc2c1,cell-free assay,,competition with immobilised ligand,1 µM,remaining binding,89%
COc1cccc(CCNc2nc3cc(C(=O)O)ccc3c3cnccc23)c1,enzyme activity,inhibitor,radiometric,1 µM,remaining activity,21%
